Assay results as given in ChEMBL document CHEMBL5346895, “Small molecule inhibitors of intestinal epithelial anion exchanger SLC26A3 (DRA) with a luminal, extracellular site of action” (Eur J Med Chem, 2023).
Calls of active or inactive are those of the source. The rule behind the calls is not given here.

Tested on: Mus musculus
Test: Effect on loperamide-induced constipation in CD-1 mouse assessed as increase in pellet number at 10 mg/kg, po via gavage administered 1 hr prior to loperamide administration measured for 3 hrs
Format: functional, organism-based
Settings: time 4.0 hrs
Outline: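 CD1 mice (bred in house, 8–12 weeks). Test compound given by oral gavage at 10 mg/kg in saline with 5% DMSO and 10% Kolliphor-HS, or vehicle alone, 1 h before loperamide (0.3 mg/kg ip in PBS with 5% ethanol). Mice then held in metabolic cages with free food and water. Stool collected over 3 h for total weight and pellet count. Water content from wet vs dry stool weight.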

In the case of `O=c1cc(COc2ccccc2Cl)nc2scc(-c3ccccc3)n12`, the Activity is reported as “Active”.
